{
  "source": "ChEMBL document CHEMBL5316292",
  "about": "(J Med Chem, 2023)",
  "key": {"[1]": {"target": "T1, Bromodomain-containing protein 2 (Homo sapiens, UniProt P25440)", "test": "Binding affinity to human partial length BRD2 BD2 (E348 to D455 residues) expressed in bacterial expression system assessed as change in melting temperature at 50 uM at 20 to 85 degreeC by SYPRO orange staining based thermal shift assay", "procedure,_shortened": "(§1)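 DSF thermal shift. 10 µM BD in 50 mM HEPES, 500 mM NaCl pH 7.5, with 50 µM compound or DMSO-matched control and 1:1000 Sypro Orange (ex 465/em 590 nm). Ramp 20–85 °C at 0.03 °C/s. Tm taken as the midpoint between fluorescence max and min. At least three independent experiments, SEM in °C.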"}, "[2]": {"target": "T1, Bromodomain-containing protein 2", "test": "Binding affinity to human partial length BRD2 BD1 (K71 to N194 residues) expressed in bacterial expression system assessed as change in melting temperature at 50 uM at 20 to 85 degreeC by SYPRO orange staining based thermal shift assay", "procedure,_shortened": "as §1"}, "[3]": {"target": "T2, Bromodomain testis-specific protein (Homo sapiens, UniProt Q58F21)", "test": "Binding affinity to human partial length BRDT BD1 (N21 to E137 residues) expressed in bacterial expression system assessed as change in melting temperature at 50 uM at 20 to 85 degreeC by SYPRO orange staining based thermal shift assay", "procedure,_shortened": "as §1"}, "[4]": {"target": "T2, Bromodomain testis-specific protein", "test": "Binding affinity to human partial length BRDT BD2 (K250 to E382 residues) expressed in bacterial expression system assessed as change in melting temperature at 50 uM at 20 to 85 degreeC by SYPRO orange staining based thermal shift assay", "procedure,_shortened": "as §1"}, "[5]": {"target": "T1, Bromodomain-containing protein 2", "test": "Binding affinity to human partial length BRD2 BD2 (E348to D455 residues) expressed in bacterial expression system using H4K5acIC8acK12acK16ac-biotinylated peptide as substrate preincubated for 30 mins followed by substrate addition by AlphaScreen assay", "procedure,_shortened": "(§2)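 AlphaScreen. Biotinylated H4K5acK8acK12acK16ac peptide added at equal concentration to protein for 30 min. Donor and acceptor beads (25 µg/mL each) added, ≥1 h in the dark. Triplicate, curve-fitted, SEM.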"}, "[6]": {"target": "T3, Bromodomain-containing protein 3 (Homo sapiens, UniProt Q15059)", "test": "Binding affinity to human partial length BRD3 BD1 (P24 to E144 residues) expressed in bacterial expression system using H4K5acIC8acK12acK16ac-biotinylated peptide as substrate preincubated for 30 mins followed by substrate addition by AlphaScreen assay", "procedure,_shortened": "as §2"}, "[7]": {"target": "T3, Bromodomain-containing protein 3", "test": "Binding affinity to human partial length BRD3 BD2 (G306 to P416 residues) expressed in bacterial expression system using H4K5acIC8acK12acK16ac-biotinylated peptide as substrate preincubated for 30 mins followed by substrate addition by AlphaScreen assay", "procedure,_shortened": "as §2"}, "[8]": {"test": "Antiproliferative activity against human Androgen-resistant 22Rv1 cells assessed as reduction in cell viability measured after 72 hrs by MTS assay", "type": "functional, cell-based", "conditions": "22Rv1, 72 h", "procedure,_shortened": "(§3)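 MTS viability assay run in triplicate wells. Serial dilutions in DMSO were given, with DMSO as negative control and doxorubicin as positive control, and incubated 72 h. MTS reagent was added for 2 h and absorbance read at 490 nm. % cytotoxicity = (A_medium − A_treatment)/A_medium × 100. EC50 ± SD was taken from dose-response curves of at least three independent experiments.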"}, "[9]": {"test_system": "PC-3", "test": "Antiproliferative activity against androgen-insensitive human PC-3 cells assessed as reduction in cell viability measured after 72 hrs by MTS assay", "type": "functional, cell-based", "conditions": "PC-3, 72 h", "procedure,_shortened": "as §3"}, "[10]": {"test_system": "VCaP", "test": "Downregulation of BRD3 mRNA levels in human VCaP cells at 25 to 2500 nM incubated for 24 hrs by qRT-PCR analysis", "type": "functional, cell-based", "conditions": "dose 25-2500 nM", "procedure,_shortened": "(§4)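 VCaP cells grown to 50% confluence, then treated with compound or DMSO (Methods state 16 h, legend states 24 h). Total RNA isolated, cDNA made from 1 µg RNA, SYBR Green qPCR run in triplicate. Expression by ΔΔCt, normalised to GAPDH. Three independent experiments, SEM.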"}, "[11]": {"test_system": "VCaP", "test": "Downregulation of TMPRSS2 gene levels in human VCaP cells incubated for 24 hrs by qRT-PCR analysis", "type": "functional, cell-based", "conditions": "dose 25-2500 nM", "procedure,_shortened": "as §4"}, "[12]": {"test_system": "VCaP", "test": "Downregulation of ERG gene levels in human VCaP cells incubated for 24 hrs by qRT-PCR analysis", "type": "functional, cell-based", "conditions": "dose 25-2500 nM", "procedure,_shortened": "as §4"}, "[13]": {"target": "T1, Bromodomain-containing protein 2", "test": "Induction of BRD2 degradation in human MDA-MB-231 cells incubated for 16 hrs by immunoblotting analysis", "type": "cell-based", "procedure,_shortened": "(§5)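 MDA-MB-231 or PC-3 cells at 50% confluence in DMEM/10% FBS/pen-strep, treated 16 h with doses falling tenfold from 10 µM to 1 nM. RIPA lysates immunoblotted for BRD2, BRD3 and BRD4 with GAPDH as control. DC50 derived from band densitometry. SEM, n = 2.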"}, "[14]": {"target": "T3, Bromodomain-containing protein 3", "test": "Induction of BRD3 degradation in human MDA-MB-231 cells incubated for 16 hrs by immunoblotting analysis", "type": "cell-based", "procedure,_shortened": "as §5"}, "[15]": {"target": "T4, Bromodomain-containing protein 4 (Homo sapiens, UniProt O60885)", "test": "Induction of BRD4 degradation in human MDA-MB-231 cells at 0.025 to 2.5 uM incubated for 24 hrs by qRT-PCR analysis", "type": "cell-based", "conditions": "dose 0.025-2.5 µM", "procedure,_shortened": "(§6)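 MDA-MB-231 cells treated for 24 h at doses rising tenfold from 25 nM to 2.5 µM. Gene expression measured by qRT-PCR. SEM, n = 3.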"}, "[16]": {"test_system": "MDA-MB-231", "test": "Effect on BET mRNA levels in human MDA-MB-231 cells at 0.025 to 2.5 uM incubated for 24 hrs by qRT-PCR analysis", "type": "functional, cell-based", "conditions": "dose 0.025-2.5 µM", "procedure,_shortened": "as §6"}, "[17]": {"target": "T1, Bromodomain-containing protein 2", "test": "Induction of BRD2 degradation in human MDA-MB-231 cells assessed as decrease in BET half life at 10 uM incubated for 8 hrs in presence of cycloheximide by immunoblotting analysis", "type": "cell-based", "procedure,_shortened": "(§7)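 MDA-MB-231 time-course. Cells given 50 µg/mL cycloheximide plus DMSO, or 50 µg/mL cycloheximide plus 10 µM compound. RIPA lysates immunoblotted for BRD2, BRD3 and BRD4 with GAPDH as control.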"}, "[18]": {"target": "T4, Bromodomain-containing protein 4", "test": "Induction of BRD4 degradation in human MDA-MB-231 cells assessed as decrease in BET half life at 10 uM incubated for 8 hrs in presence of cycloheximide by immunoblotting analysis", "type": "cell-based", "procedure,_shortened": "as §7"}, "[19]": {"target": "T3, Bromodomain-containing protein 3", "test": "Induction of BRD3 degradation in human MDA-MB-231 cells at 10 uM by immunoblotting analysis", "type": "cell-based", "conditions": "time 8.0 hrs"}, "[20]": {"target": "T4, Bromodomain-containing protein 4", "test": "Induction of BRD4 degradation in human MDA-MB-231 cells at 10 uM by immunoblotting analysis", "type": "cell-based", "conditions": "time 8.0 hrs"}, "[21]": {"target": "T3, Bromodomain-containing protein 3", "test": "Induction of BRD3 degradation in human MDA-MB-231 cells at 10 uM incubated for 8 hrs in presence of MG132 by immunoblotting analysis", "type": "cell-based"}, "[22]": {"target": "T4, Bromodomain-containing protein 4", "conditions": "dose 50.0 µM"}, "[23]": {"test": "Induction of degradation in human PC-3 cells incubated for 16 hrs by immunoblotting analysis"}, "[24]": {"test_system": "DU-145", "test": "Antiproliferative activity against AR-negative human DU-145 cells assessed as reduction in cell viability measured after 72 hrs by MTS assay", "conditions": "DU-145, 72 h"}},
  "note": "The source made the active and inactive calls. The calls are words filed in the database; no cut-off is given here.",
  "data": [
    {"smiles": "CC(=O)OC[C@]12CC[C@H]3[C@@H](C[C@H]4O[C@]45CC=CC(=O)[C@]35C)[C@]1(O)CC[C@@]2(O)[C@@](C)(O)[C@H]1CC(C)=C(C)C(=O)O1", "values": [
      {"measurement": "ΔTm", "setting": "[1]", "result": 8.23, "unit": "°C"},
      {"measurement": "ΔTm", "setting": "[2]", "result": 10.4, "unit": "°C"},
      {"measurement": "ΔTm", "setting": "[3]", "result": 9.57, "unit": "°C"},
      {"measurement": "ΔTm", "setting": "[4]", "result": 7.58, "unit": "°C"},
      {"measurement": "IC50", "setting": "[5]", "result": 244, "unit": "nM"},
      {"measurement": "IC50", "setting": "[6]", "result": 7.11, "unit": "nM"},
      {"measurement": "IC50", "setting": "[7]", "result": 108, "unit": "nM"},
      {"measurement": "EC50", "setting": "[8]", "result": 30.3, "unit": "nM"},
      {"measurement": "EC50", "setting": "[9]", "result": 63, "unit": "nM"},
      {"measurement": "Activity", "setting": "[10]", "result": "inactive"},
      {"measurement": "Activity", "setting": "[11]", "result": "Dose-Dependent Effect"},
      {"measurement": "Activity", "setting": "[12]", "result": "Dose-Dependent Effect"},
      {"measurement": "DC50", "setting": "[13]", "result": "> 10000", "unit": "nM"},
      {"measurement": "Activity", "setting": "[14]", "result": "Dose-Dependent Effect"},
      {"measurement": "DC50", "setting": "[14]", "result": 23.9, "unit": "nM"},
      {"measurement": "Activity", "setting": "[15]", "result": "inactive"},
      {"measurement": "Activity", "setting": "[16]", "result": "inactive"},
      {"measurement": "Activity", "setting": "[17]", "result": "Active"},
      {"measurement": "Activity", "setting": "[18]", "result": "Active"},
      {"measurement": "Activity", "setting": "[19]", "result": "Active"},
      {"measurement": "Activity", "setting": "[20]", "result": "Active"},
      {"measurement": "Activity", "setting": "[21]", "result": "inactive"},
      {"measurement": "ΔTm", "setting": "[22]", "result": 11.8, "unit": "°C"},
      {"measurement": "Activity", "setting": "[23]", "result": "Dose-Dependent Effect"},
      {"measurement": "EC50", "setting": "[24]", "result": 263, "unit": "nM"}
    ]}
  ]
}
